# System: HEK-293T
# Test: Multiplex assay against HEK293T;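 as to Population Tubulin-Different-Phenotype (%): share of the cells with healthy nuclei that show this phenotype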
# Assay type: toxicity, cell-based
# Details: human
# Method in brief: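 Per cents of healthy-nucleus cells form the tubulin, mitochondrial-mass and membrane-permeability phenotype values. Live cells were stained at seeding with Hoechst33342, BioTracker Green Microtubule Cytoskeleton Dye, MitoTracker Red and Annexin V Alexa Fluor 680. After compound addition they were imaged on a CQ1 microscope at 37°C and 5% CO2, and CellPathfinder machine-learning gating split them into Hoechst high-intensity objects or normal cells, normal cells into healthy, pyknosed or fragmented nuclei, and pyknosed cells into mitotic or apoptotic.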
# [1] = 12 h, 1 µM, compound concentration 1 uM, replicate 1
# [2] = 12 h, 1 µM, compound concentration 1 uM, replicate 2
# [3] = 12 h, 10 µM, compound concentration 10 uM, replicate 1
# [4] = 12 h, 10 µM, compound concentration 10 uM, replicate 2
# [5] = 24 h, 1 µM, compound concentration 1 uM, replicate 1
# [6] = 24 h, 1 µM, compound concentration 1 uM, replicate 2
# [7] = 24 h, 10 µM, compound concentration 10 uM, replicate 1
# [8] = 24 h, 10 µM, compound concentration 10 uM, replicate 2
# [9] = 48 h, 1 µM, compound concentration 1 uM, replicate 1
# [10] = 48 h, 1 µM, compound concentration 1 uM, replicate 2
# [11] = 48 h, 10 µM, compound concentration 10 uM, replicate 1
# [12] = 48 h, 10 µM, compound concentration 10 uM, replicate 2
smiles,measurement,setting,value
CCCS(=O)(=O)c1nc(NC2CC2)cc(-c2ccc3c(ccn3C3CC(C)(C)NC(C)(C)C3)c2)n1,Population Apoptotic (%),[1],58%
same,Population Fragmented Nuclei (%),[1],8%
same,Population Healthy Nuclei (%),[1],37%
same,Population Hoechst High Intensity Objects (%),[1],13%
same,Population Membrane Permeable-Phenotype (%),[1],4%
same,Population Mitochondria Different-Phenotype (%),[1],86%
same,Population Mitotic Cells (%),[1],41%
same,Population Normal (%),[1],86%
same,Population Pyknosed Nuclei (%),[1],53%
same,Population Tubulin-Different-Phenotype (%),[1],80%
same,Total Cell Count,[1],351
same,Population Apoptotic (%),[2],18%
same,Population Fragmented Nuclei (%),[2],11%
same,Population Healthy Nuclei (%),[2],24%
same,Population Hoechst High Intensity Objects (%),[2],7%
same,Population Membrane Permeable-Phenotype (%),[2],12%
same,Population Mitochondria Different-Phenotype (%),[2],51%
same,Population Mitotic Cells (%),[2],81%
same,Population Normal (%),[2],92%
same,Population Pyknosed Nuclei (%),[2],64%
same,Population Tubulin-Different-Phenotype (%),[2],45%
same,Total Cell Count,[2],137
same,Population Apoptotic (%),[3],65%
same,Population Fragmented Nuclei (%),[3],63%
same,Population Healthy Nuclei (%),[3],3%
same,Population Hoechst High Intensity Objects (%),[3],9%
same,Population Membrane Permeable-Phenotype (%),[3],16%
same,Population Mitochondria Different-Phenotype (%),[3],16%
same,Population Mitotic Cells (%),[3],34%
same,Population Normal (%),[3],90%
same,Population Pyknosed Nuclei (%),[3],33%
same,Population Tubulin-Different-Phenotype (%),[3],16%
same,Total Cell Count,[3],650
same,Population Apoptotic (%),[4],74%
same,Population Fragmented Nuclei (%),[4],24%
same,Population Healthy Nuclei (%),[4],1%
same,Population Hoechst High Intensity Objects (%),[4],10%
same,Population Membrane Permeable-Phenotype (%),[4],0%
same,Population Mitochondria Different-Phenotype (%),[4],100%
same,Population Mitotic Cells (%),[4],25%
same,Population Normal (%),[4],89%
same,Population Pyknosed Nuclei (%),[4],74%
same,Population Tubulin-Different-Phenotype (%),[4],100%
same,Total Cell Count,[4],274
same,Population Apoptotic (%),[5],60%
same,Population Fragmented Nuclei (%),[5],10%
same,Population Healthy Nuclei (%),[5],37%
same,Population Hoechst High Intensity Objects (%),[5],14%
same,Population Membrane Permeable-Phenotype (%),[5],2%
same,Population Mitochondria Different-Phenotype (%),[5],79%
same,Population Mitotic Cells (%),[5],39%
same,Population Normal (%),[5],85%
same,Population Pyknosed Nuclei (%),[5],52%
same,Population Tubulin-Different-Phenotype (%),[5],80%
same,Total Cell Count,[5],345
same,Population Apoptotic (%),[6],31%
same,Population Fragmented Nuclei (%),[6],11%
same,Population Healthy Nuclei (%),[6],34%
same,Population Hoechst High Intensity Objects (%),[6],7%
same,Population Membrane Permeable-Phenotype (%),[6],11%
same,Population Mitochondria Different-Phenotype (%),[6],66%
same,Population Mitotic Cells (%),[6],68%
same,Population Normal (%),[6],92%
same,Population Pyknosed Nuclei (%),[6],53%
same,Population Tubulin-Different-Phenotype (%),[6],71%
same,Total Cell Count,[6],140
same,Population Apoptotic (%),[7],60%
same,Population Fragmented Nuclei (%),[7],63%
same,Population Healthy Nuclei (%),[7],3%
same,Population Hoechst High Intensity Objects (%),[7],11%
same,Population Membrane Permeable-Phenotype (%),[7],26%
same,Population Mitochondria Different-Phenotype (%),[7],5%
same,Population Mitotic Cells (%),[7],39%
same,Population Normal (%),[7],88%
same,Population Pyknosed Nuclei (%),[7],32%
same,Population Tubulin-Different-Phenotype (%),[7],10%
same,Total Cell Count,[7],639
same,Population Apoptotic (%),[8],88%
same,Population Fragmented Nuclei (%),[8],29%
same,Population Healthy Nuclei (%),[8],4%
same,Population Hoechst High Intensity Objects (%),[8],10%
same,Population Membrane Permeable-Phenotype (%),[8],11%
same,Population Mitochondria Different-Phenotype (%),[8],33%
same,Population Mitotic Cells (%),[8],12%
same,Population Normal (%),[8],89%
same,Population Pyknosed Nuclei (%),[8],66%
same,Population Tubulin-Different-Phenotype (%),[8],88%
same,Total Cell Count,[8],249
same,Population Apoptotic (%),[9],54%
same,Population Fragmented Nuclei (%),[9],15%
same,Population Healthy Nuclei (%),[9],47%
same,Population Hoechst High Intensity Objects (%),[9],17%
same,Population Membrane Permeable-Phenotype (%),[9],7%
same,Population Mitochondria Different-Phenotype (%),[9],58%
same,Population Mitotic Cells (%),[9],45%
same,Population Normal (%),[9],82%
same,Population Pyknosed Nuclei (%),[9],37%
same,Population Tubulin-Different-Phenotype (%),[9],79%
same,Total Cell Count,[9],417
same,Population Apoptotic (%),[10],28%
same,Population Fragmented Nuclei (%),[10],9%
same,Population Healthy Nuclei (%),[10],61%
same,Population Hoechst High Intensity Objects (%),[10],5%
same,Population Membrane Permeable-Phenotype (%),[10],12%
same,Population Mitochondria Different-Phenotype (%),[10],32%
same,Population Mitotic Cells (%),[10],71%
same,Population Normal (%),[10],94%
same,Population Pyknosed Nuclei (%),[10],29%
same,Population Tubulin-Different-Phenotype (%),[10],64%
same,Total Cell Count,[10],226
same,Population Apoptotic (%),[11],69%
same,Population Fragmented Nuclei (%),[11],67%
same,Population Healthy Nuclei (%),[11],3%
same,Population Hoechst High Intensity Objects (%),[11],11%
same,Population Membrane Permeable-Phenotype (%),[11],31%
same,Population Mitochondria Different-Phenotype (%),[11],0%
same,Population Mitotic Cells (%),[11],30%
same,Population Normal (%),[11],88%
same,Population Pyknosed Nuclei (%),[11],29%
same,Population Tubulin-Different-Phenotype (%),[11],0%
same,Total Cell Count,[11],663
same,Population Apoptotic (%),[12],87%
same,Population Fragmented Nuclei (%),[12],36%
same,Population Healthy Nuclei (%),[12],19%
same,Population Hoechst High Intensity Objects (%),[12],9%
same,Population Membrane Permeable-Phenotype (%),[12],6%
same,Population Mitochondria Different-Phenotype (%),[12],65%
same,Population Mitotic Cells (%),[12],12%
same,Population Normal (%),[12],90%
same,Population Pyknosed Nuclei (%),[12],44%
same,Population Tubulin-Different-Phenotype (%),[12],93%
same,Total Cell Count,[12],253

# Reference: ChEMBL document CHEMBL4689842, “EUbOPEN Chemogenomics Library wave 1” (2021)
